Test results reported in the array DNA melting data of Ke et al. (doi:10.1101/2024.01.08.574731).

Legend:
[1] = folding enthalpy; higher = less favourable; fluorescence melt of hairpins on a sequencing array, two-state fit; details: sodium 0.088 M
In short: (§1)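 Cy3 fluorescence of library hairpins on a sequenced MiSeq flow cell, with annealed Cy3 and quencher oligos, was imaged in 50 mM Na-HEPES pH 8.0, 25 mM NaCl in 2.5 °C steps up to 60 °C. Signals were normalised to pre-quench Cy3 and to control variants. Melting temperature and folding enthalpy came from bootstrapped two-state fits, inverse-variance combined over four replicates. Fitted temperatures were raised by 9.35 °C to match UV melts.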

[2] = melting temperature; fluorescence melt of hairpins on a sequencing array, two-state fit, raised by 9.35 °C to match UV melts; details: sodium 0.088 M
In short: as §1

Sequence | folding enthalpy [1] | Tm [2]
GGTGAGGGAAACCTCGCC ((.((((....)))).)) | -36.5 kcal/mol | 58.1 °C
GCTTGAGGAAACTTAAGC ((((.((....)).)))) | -26.4 kcal/mol | 39.7 °C
GTCGAAGAAATTCGAC ((((((....)))))) | -35.6 kcal/mol | 56.2 °C
GCTTTGGGAAACCGAAGC ((((.((....)).)))) | -39.5 kcal/mol | 52.5 °C
GGCTAGGCGAAAGCCGCC (((..(((....)))))) | -15 kcal/mol | 60.8 °C
GTCGCTCGAAAGAGGGAC (((.(((....))).))) | -44.3 kcal/mol | 63.2 °C
GCGTTCGAAAGAAAGCGC ((((((....)))..))) | -29.4 kcal/mol | 53.2 °C
GCAGCTGGAAACAACTGC ((((.((....)).)))) | -39.9 kcal/mol | 46.6 °C
GGGACCGAAAGGTACCCC ((((((....)))..))) | -12.5 kcal/mol | 61.3 °C
GATCAGCGAAAGCTCATC (((.(((....))).))) | -13 kcal/mol | 29.8 °C
GTGACTCGAAAGAGACAC (((.(((....))).))) | -32.1 kcal/mol | 54.3 °C
GTTCCGGGAAACCGGGAC ((.((((....)))).)) | -35.5 kcal/mol | 57.4 °C
GCGTAGCGAAAGCCTCGC (((..((....))..))) | -10.8 kcal/mol | 44.1 °C
GATCTCGAACGAGATC ((((((....)))))) | -40.8 kcal/mol | 60.2 °C
GGTGAAGGAAACTTCACC (((((((....))))))) | -42.6 kcal/mol | 63 °C
GTCAACCGAAAGGTAGAC (((.(((....))).))) | -31.6 kcal/mol | 51.5 °C
GATCGGCAATCCGATC ((((((....)))))) | -44.7 kcal/mol | 55 °C
GGACCAGGAAACTGGCCC ((.((((....)))).)) | -35.4 kcal/mol | 52.3 °C
GTGAGTGGAAACGCTTAC ((.((.(....).)).)) | -16.2 kcal/mol | 33.1 °C
GCTCCCGAAAGGGTGAGC ((((((....)))..))) | -16.7 kcal/mol | 48.8 °C
GGAAGCGAAAGCTATTCC ((((((....)))..))) | -14.1 kcal/mol | 35.8 °C
GCCATCGGAAACGATAGC ((.((((....)))).)) | -21.6 kcal/mol | 45 °C
GATCCGACTACGGATC ((((((....)))))) | -35.6 kcal/mol | 57.1 °C

Sequence | folding enthalpy [1] | Tm [2]
GCGCGGCGAAAGCGGGGC ((.(.((....)).).)) | -27.7 kcal/mol | 64.4 °C
GCTGCATCGAAAGATAGC (((..(((....)))))) | -17 kcal/mol | 35.6 °C
GTGGACGAAAGTCCTCAC ((((((....)))..))) | -9.72 kcal/mol | 38 °C
GATCGTCCCACGATC ((((((...)))))) | -38.5 kcal/mol | 57.6 °C
GGGAATGGAAACATTTCC ((.((((....)))).)) | -32 kcal/mol | 45.1 °C
GATCCTACCGAGGATC ((((((....)))))) | -39.2 kcal/mol | 51.2 °C
GATCCTCGCAGGATC ((((((...)))))) | -33.8 kcal/mol | 55.5 °C
GAATCGAAAGATTC (((((....))))) | -27.4 kcal/mol | 50.9 °C
GTGGGAGGAAACCCCCAC (((((.(....).))))) | -38.8 kcal/mol | 50.3 °C
GATCCATTACTGGATC ((((((....)))))) | -29.9 kcal/mol | 51.1 °C
GTTACTGGAAACGGTAAC (((((.(....).))))) | -32.2 kcal/mol | 43.9 °C
TGTCTGAAAAGACA (((((....))))) | -20.4 kcal/mol | 47.2 °C
GATCTACTTTTAGATC ((((((....)))))) | -33.1 kcal/mol | 39.8 °C
GCGGCGCGAAAGCCACGC (((..((....))..))) | -20.8 kcal/mol | 61.7 °C
GCAGGCGAAAGCCCGTGC ((((((....)))..))) | -13.1 kcal/mol | 43.6 °C
GGCAACGGAAACGTTGTC (.(((((....))))).) | -39.2 kcal/mol | 55.9 °C
GGCAATGGAAACATTGTC (.(((((....))))).) | -33.5 kcal/mol | 48.4 °C
GACATACGAAAGTAAGTC (((.(((....))).))) | -29.7 kcal/mol | 42.7 °C
GAACTGGGAAACCAGTCC (.(((((....))))).) | -14.1 kcal/mol | 37.3 °C
GCCTACTCGAAAGAGGGC (((..(((....)))))) | -26.4 kcal/mol | 44.1 °C
GATCGATGGATCGATC ((((((....)))))) | -36.5 kcal/mol | 54.5 °C
GATCTACTCTTAGATC ((((((....)))))) | -29.7 kcal/mol | 41.1 °C
GGAGTTGGAAACGACTTC (.(((.(....).))).) | -35.4 kcal/mol | 59.7 °C

Sequence | folding enthalpy [1] | Tm [2]
GCCAATGAAAATTGGC ((((((....)))))) | -30.7 kcal/mol | 59.9 °C
GTGTTAGAAATAACAC ((((((....)))))) | -28.6 kcal/mol | 47.1 °C
GGTGGCGAAAGCCCACC ((((((....))).))) | -17.5 kcal/mol | 61.7 °C
GCGAGGCGAAAGCAACGC (((..((....))..))) | -21.6 kcal/mol | 61.8 °C
GCAGAGCGAAAGCTTGC (((.(((....)))))) | -20.6 kcal/mol | 53.7 °C
GATCATAGCGATGATC ((((((....)))))) | -44.1 kcal/mol | 46.9 °C
GATCCTCGGAAGGATC ((((((....)))))) | -34.4 kcal/mol | 50.2 °C
GTGACCGAAAGGTATCAC ((((((....)))..))) | -14.8 kcal/mol | 39.7 °C
GTGGATCGAAAGATACAC (((.(((....))).))) | -44.2 kcal/mol | 55.9 °C
GGCTCATCGAAAGATGCC (((..(((....)))))) | -13.3 kcal/mol | 37.5 °C
GCTGCCGAAAGGCGAGC ((((((....))).))) | -18.6 kcal/mol | 64.3 °C
GATCACAACGGTGATC ((((((....)))))) | -38.7 kcal/mol | 56 °C
GCTGATGGAAACATTGGC ((..(((....)))..)) | -31 kcal/mol | 36 °C
GATCACTGGGTGATC ((((((...)))))) | -33.1 kcal/mol | 57.3 °C
GCTACTGGAAACAATAGC ((((.((....)).)))) | -18.5 kcal/mol | 31.3 °C
GGCACTACGAAAGTAGCC (((..(((....)))))) | -11.9 kcal/mol | 39.3 °C
GGATATCGAAAGATTTCC (((.(((....))).))) | -30.9 kcal/mol | 41.5 °C
GAATTGGGAAACCAATTC (((((((....))))))) | -45 kcal/mol | 54 °C
GAGGGCGAAAGCCTACTC ((((((....)))..))) | -11 kcal/mol | 41.1 °C
GTCTCGGGAAACTGGGAC (((.(.(....).).))) | -29.3 kcal/mol | 37.2 °C
CGTATACGGAAACGTACG (((..(((....)))))) | -27.7 kcal/mol | 33 °C
GCTTACCCGAAAGGGAGC (((..(((....)))))) | -15.3 kcal/mol | 39 °C
GCAGAGCGAAAGCCATGC (((..((....))..))) | -18.9 kcal/mol | 45.7 °C
